Measurements reported in ChEMBL document CHEMBL1139507, “Application of phosphoramidate pronucleotide technology to abacavir leads to a significant enhancement of antiviral potency” (J Med Chem, 2005).
pEC50: −log10 of the molar value. Values joined by “and” are separate entries in the source; they are usually repeats but may differ in a detail not shown here. Equal entries are not always repeated.

Legend:
[1] = Area under the plasma concentration-time curve in monkey after peroral dosage; format: ADME; details: cercopithecidae, po
How it was run: (§1)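 Female cynomolgus monkeys (three, 2.0-3.2 kg) received the succinate salt at 11.5 mg/kg (17.3 µmol/kg), 2.3 mg/mL in 10% DMSO/90% saline, 5 mL/kg, iv on day 1 and orally on day 8 (1-week washout); fasted overnight to ~4 h postdose. Serial plasma to 24 h, acetonitrile deproteination, LC/MS/MS of prodrug, alaninyl-ABC-MP, ABC-MP, ABC, CBV; noncompartmental analysis.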

[2] = Terminal elimination half-life in monkey after administration of intravenous dosage; format: ADME, organism-based; details: cercopithecidae, in vivo; how it was run: as §1
[3] = Total plasma clearance in monkey after administration of intravenous dosage; (n=3); format: ADME, organism-based; details: cercopithecidae; how it was run: as §1
[4] = Apparent half life value in monkey after oral dosage; format: ADME, organism-based; details: cercopithecidae, in vivo, read-out: T1/2 app (converted); how it was run: as §1
[5] = Time of maximum concentration was observed in monkey after oral dosage; format: ADME, organism-based; details: cercopithecidae, in vivo; how it was run: as §1
[6] = Area under the plasma concentration-time curve in monkey after administration of intravenous dosage; format: ADME; details: cercopithecidae; how it was run: as §1
[7] = Oral bioavailability in monkey after oral dosage; format: ADME, organism-based; details: cercopithecidae, in vivo; how it was run: as §1
[8] = tested on: Moloney murine sarcoma virus; assay: Effective concentration against murine moloney sarcoma virus in C3H/3T3 cells; format: functional, organism-based
[9] = tested on: CCRF-CEM; assay: Intracellular concentration of metabolites (CBVMP +alaninyl-ABCMP) from 11-13 hrs in CEM cells after incubation with the compound (10 uM); format: functional, cell-based; details: Homo sapiens
How it was run: (§2)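 CEM T4 lymphocytes seeded at (2-4) × 10⁵ cells/mL in RPMI-1640 with 10% fetal calf serum, 2 mM L-glutamine, 0.075% NaHCO₃. They were exposed 24 h to 10 µM [³H]abacavir or 1.1 µM ³H-ProTide (5 µCi/5 mL), washed twice in cold medium, and extracted with cold methanol/water 60:40. Metabolites were separated by SAX HPLC, (NH₄)H₂PO₄ pH 5.0 gradient 0.005-0.30 M, with fractions by retention time in min. Results are pmol/10⁹ cells.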

[10] = tested on: Human alphaherpesvirus 1; assay: Effective concentration against thymidine kinase competent herpes simplex virus (HSV-1) in […]; format: functional, organism-based
How it was run: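 Confluent HEL cell cultures inoculated with 100 CCID50 of HSV-1 (KOS), HSV-2 (G) or HSV-1 TK- (B2006, VMW-1837); after 1 h adsorption, residual virus removed and cells incubated with varying compound concentrations; cytopathicity recorded once complete in virus controls; EC50 = concentration inhibiting HSV-induced cytopathicity by 50%.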

[11] = tested on: Hepatitis B virus; assay: Effective concentration against hepatitis B virus in Hep G2.2.15 cells; format: functional, organism-based; details: HepG2 2.2.15
How it was run: (§3)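 Anti-HBV activity assayed in HepG2 2.2.15 human hepatoma cells, which constitutively produce HBV; EC50 = 50% effective concentration.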

[12] = tested on: Human immunodeficiency virus 2; assay: Effective concentration against human immunodeficiency virus type 2 (ROD) in CEM cells; format: functional, organism-based; details: Human immunodeficiency virus 2, CCRF-CEM
How it was run: (§4)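 HIV-1- and HIV-2-induced cytopathicity in CEM cell cultures, scored at day 4 by microscopic examination of virus-induced giant cell formation; EC50 = concentration inhibiting cytopathicity by 50%.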

[13] = tested on: CCRF-CEM; assay: Cytostatic concentration required to inhibit CEM cell proliferation; format: functional; details: Homo sapiens
[14] = Area under the plasma concentration-time curve in monkey after intravenous dosage; format: ADME; details: cercopithecidae; how it was run: as §1
[15] = tested on: Human alphaherpesvirus 2; assay: Effective concentration against thymidine kinase competent herpes simplex virus (HSV-2) in […]
[16] = tested on: C3H/3T3; assay: Cytostatic concentration required to inhibit C3H/3T3 cell proliferation; format: functional; details: Mus musculus
[17] = tested on: Human alphaherpesvirus 1; assay: Effective concentration against thymidine kinase deficient herpes simplex virus (HSV-1) in B2006 strain; details: Human alphaherpesvirus 1, B2006
[18] = tested on: Human immunodeficiency virus 1; assay: Ratio of CC50 to that of EC50 against human immunodeficiency virus type 1 in CEM cells; format: functional, CCRF-CEM
[19] = tested on: Human immunodeficiency virus 2; assay: Ratio of CC50 to that of EC50 against human immunodeficiency virus type 2 in CEM cells; format: functional, CCRF-CEM
[20] = tested on: CCRF-CEM; assay: Intracellular concentration of metabolites (CBVTP) from 35-38 hrs in CEM cells after incubation with the compound (10 uM); format: functional, cell-based; details: Homo sapiens; how it was run: as §2
[21] = tested on: HepG2; assay: Cytostatic concentration required to inhibit Hep G2.2.15 cell proliferation; format: functional, Homo sapiens
How it was run: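 Growth inhibition of HepG2 2.2.15 human hepatoma cells (constitutively HBV-producing) measured; CC50 = 50% cytostatic concentration.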

[22] = Terminal elimination half-life in monkey after intravenous dosage; NA=not applicable; format: ADME, organism-based; details: cercopithecidae, in vivo; how it was run: as §1
[23] = tested on: Human immunodeficiency virus 1; assay: Effective concentration against human immunodeficiency virus type 1 in CEM cells; format: functional, organism-based; details: Human immunodeficiency virus 1, CCRF-CEM; how it was run: as §4
[24] = tested on: Human alphaherpesvirus 1; assay: Effective concentration against thymidine kinase deficient herpes simplex virus (HSV-1) in VMW-1837 strain; details: Human alphaherpesvirus 1, VMW-1837
[25] = tested on: CCRF-CEM; assay: Intracellular concentration of metabolites (ABC + proABC + CBV) from 2-3 hrs in CEM cells after incubation with the compound (10 uM); format: functional, cell-based; details: Homo sapiens; how it was run: as §2
[26] = tested on: CCRF-CEM; assay: Intracellular concentration of metabolites (ABCMP) from 6-8 hrs in CEM cells after incubation with the compound (10 uM); format: functional, cell-based; details: Homo sapiens; how it was run: as §2
[27] = tested on: HEL; assay: Cytostatic concentration required to inhibit HEL cell proliferation; format: functional; details: Homo sapiens
How it was run: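 HEL cell proliferation measured in presence of compound; CC50 = 50% cytostatic concentration inhibiting HEL cell proliferation by 50%.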

[28] = tested on: CCRF-CEM; assay: Intracellular concentration of metabolites (CBVDP) from 19-21 hrs in CEM cells after incubation with the compound (10 uM); format: functional, cell-based; details: Homo sapiens; how it was run: as §2
[29] = tested on: Human immunodeficiency virus 1; assay: Effective concentration against human immunodeficiency virus type 1 in PBL cells; format: functional, organism-based; details: Human immunodeficiency virus 1, PBL
[30] = tested on: MT4; assay: Cytostatic concentration required to inhibit MT-4 cell proliferation; format: functional, Homo sapiens
[31] = tested on: CCRF-CEM; assay: Intracellular concentration of metabolites (CBV-MP) from 11-13 hrs in CEM cells after incubation with the compound (10 uM); format: functional, cell-based; details: Homo sapiens; how it was run: as §2
[32] = tested on: Human immunodeficiency virus 1; assay: Effective concentration against human immunodeficiency virus type 1 in MT-4 cells; format: functional, organism-based, MT4; details: mt4
[33] = tested on: HepG2; assay: Cytostatic concentration required to inhibit Hep G2 cell proliferation; format: functional; details: Homo sapiens
[34] = tested on: Human immunodeficiency virus 2; assay: Effective concentration against human immunodeficiency virus type 2 in MT-4 cells; format: functional, organism-based; details: Human immunodeficiency virus 2, MT4
[35] = tested on: Hepatitis B virus; assay: Effective concentration againstHBV in Hep G2.2.15 cells; format: functional, organism-based, HepG2 2.2.15; details: Hepatitis B virus, HepG2 2.2.15; how it was run: as §3
[36] = tested on: Human immunodeficiency virus 2; assay: Effective concentration against human immunodeficiency virus type 2 in CEM cells; format: functional, organism-based; details: Human immunodeficiency virus 2, CCRF-CEM; how it was run: as §4
[37] = tested on: CCRF-CEM; assay: Intracellular concentration of metabolites (ABC +CBV) from 2-3 hrs in CEM cells after incubation with the compound (10 uM); format: functional, cell-based; details: Homo sapiens; how it was run: as §2
[38] = Terminal elimination half-life in monkey after intravenous dosage; NA = not applicable; format: ADME, organism-based; details: cercopithecidae, in vivo; how it was run: as §1
[39] = tested on: Hepatitis B virus; assay: Effective concentration against HBV in Hep G2.2.15 cells; format: functional, organism-based, HepG2 2.2.15; details: Hepatitis B virus, HepG2 2.2.15; how it was run: as §3

SMILES	AUC [1] [µM·h]	half-life [4] [h]	Tmax [5] [h]	pEC50 [8]	pEC50 [10]	pEC50 [12]	CC50 [13] [µM]	AUC [14] [µM·h]	pEC50 [15]	CC50 [16] [µM]	pEC50 [17]	SI [18]	SI [19]	pEC50 [23]	pEC50 [24]	CC50 [27] [µM]	pEC50 [29]	also measured
CCOC(=O)[C@H](C)NP(=O)(OC[C@@H]1C=C[C@H](n2cnc3c(NC4CC4)nc(N)nc32)C1)Oc1ccccc1 (stereo partly specified)	0.7	0.4	0.8	–	–	–	–	–	–	–	–	–	–	–	–	–	–	half-life [2]: 6.6 min; clearance [3]: 113 mL/min/kg; AUC [6]: 2.7 µM·h; bioavailability [7]: 22%
Nc1nc(NC2CC2)c2ncn([C@H]3C=C[C@@H](COP(=O)(O)O)C3)c2n1	–	–	1.3	5.80	4.70	7.05	13	0.4	4.70	> 4	4.70	190	150	7.15	4.70	110	8.10	Concentration (pmol/10E9 cells) [9]: 12400; pEC50 [11]: 6.26; Concentration (pmol/10E9 cells) [20]: 3020; CC50 ([21]; Homo sapiens, HepG2): 17 µM; T1/2 [22]: Not Active; Concentration (pmol/10E9 cells) [25]: 5000; Concentration (pmol/10E9 cells) [26]: 280; Concentration (pmol/10E9 cells) [28]: 3490
Nc1nc(NC2CC2)c2ncn([C@H]3C=C[C@@H](CO)C3)c2n1 [ABACAVIR]	6	2.6	3	5.06	3.05	5.52	78	6	3.05	> 20	3.05	41	26	5.72	3.49	200	6.70	CC50 [30]: 192 µM and 89 µM; Concentration (pmol/E109 cells) [31]: 108; pEC50 [32]: 5.23 and 5.67; CC50 [33]: 110 µM; pEC50 [34]: 5.14; pEC50 [35]: 5.25; Concentration (pmol/E109 cells) [20]: 82; CC50 [21]: 17 µM and 110 µM; pEC50 [36]: 5.52; Concentration (pmol/E109 cells) [37]: 762; Concentration (pmol/E109 cells) [26]: 5.8; T1/2 [38]: Not Active; pEC50 [39]: 5.25; Concentration (pmol/E109 cells) [28]: 42
